NR2E3 ag-1 – human photoreceptor-specific nuclear receptor agonism; CHO-S Gal4-NCOR/VP16-NR2E3 two-hybrid, luciferase; inhibition of corepressor binding, % at 3.98 µM; hit rate 0.35% among 360,000; Q9Y5X4;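 active means inhibition above the mean of all tested compounds plus 3 SD, cut at about 70% in these data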;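 further: higher means lower luciferase signal from less NR2E3 corepressor binding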
NR2E3 ag-2 – NR2E3 (human) agonism; Q9Y5X4; GST-NR2E3/biotin-RetCOR TR-FRET, 1536-well; inhibition of corepressor binding, % at 4.78 µM; hit rate 0.12% among 320,000; AID 2300;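 active means percent inhibition above the cutoff of mean plus 3 SD of all tested compounds, set per screening campaign, cut at about 20% in these data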
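System: GST-tagged NR2E3 plus biotinylated RetCOR corepressor; Buffer or medium: pH 7.5 Tris-based buffer; Probe or stimulus: RetCOR corepressor, biotinylated, 7 nM; Doses: compound at 4.8 µM, single dose; Schedule: 5 h incubation at 4 °C; Technique: time-resolved FRET; Evaluation: percent inhibition of TR-FRET ratio; Replication: one well per compound, singlicate testing.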
GalR3 antag – blocks the human galanin receptor 3; O60755; HEK293 GalR3-CNG cAMP membrane potential fluorescence; galR3 body fused to GalR1 C-terminus; inhibition, % at 3 µM; hit rate 0.44% among 360,000;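 active means inhibition above the screen-wide average plus 3 SD, cut at about 13% in these data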;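 further: forskolin and galanin both at EC90 stimulate the cells; cAMP rise reported by CNG channel membrane potential dye signal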
Target sequence (O60755 1-299 limits assumed): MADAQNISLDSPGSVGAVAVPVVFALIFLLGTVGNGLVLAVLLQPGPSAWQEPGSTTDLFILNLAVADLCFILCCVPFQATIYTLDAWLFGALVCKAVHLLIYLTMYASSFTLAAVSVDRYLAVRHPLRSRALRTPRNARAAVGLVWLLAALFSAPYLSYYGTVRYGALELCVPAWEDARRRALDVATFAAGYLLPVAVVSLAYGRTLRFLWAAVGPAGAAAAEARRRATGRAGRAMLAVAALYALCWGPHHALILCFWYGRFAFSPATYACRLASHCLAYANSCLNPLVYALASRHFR
MsrA inhibitor – inhibits bovine methionine sulfoxide reductase A; purified bovine MsrA, absorbance read-out; inhibition, % at 15.5 µM; hit rate 0.75% among 360,000; AID 651718; in the data active means inhibition above about 4.5%
MsrA act – bovine methionine sulfoxide reductase A activation. purified bovine MsrA, absorbance read-out. activation, % at 10.6 µM. hit rate 0.3% among 360,000; in the data active means activation above about 7.5%
NadD block – blocks S. aureus nicotinate mononucleotide adenylyltransferase | AID 602399 | inhibition, % at 20 µM | hit rate 0.78% among 360,000 | purified NadD enzyme, colorimetric absorbance read-out; in the data active means inhibition above about 26%
NadD conf – confirmation of Staphylococcus aureus NadD inhibitors; shares compounds with NadD block; AID 624309; inhibition, % at 20 µM; hit rate 13% among 2,000; purified S. aureus NadD, colorimetric enzyme assay; in the data active means inhibition mostly above about 42%, no sharp cut-off; inactive means mostly below about 42%
Of the large screens only hits and unclear results are named; the others gave an inactive call (follow-up assays come after a bar, where shown). An excerpt weighted towards active compounds, which were near 2.5% of everything screened.

CCN(CC(=O)Nc1ccc(NC(C)=O)cc1)C(=O)c1cccc(S(=O)(=O)N2CCc3ccccc3C2)c1	none
NC(=O)COc1ncn(-c2ccccc2)n1	none
Cc1cc(NC(=O)Cc2csc(-c3ccccc3)n2)ccc1Br	none
O=C(CN1C(=O)S/C(=C\c2ccccc2)C1=O)NCCCn1ccnc1	none
CC1CCC2(CC1)NC(=S)N(C(C)(C)C)N2 (stereo not given)	none
Cc1sc(NC(=O)c2cc(-c3ccc(Cl)cc3)nc3ccccc23)c(C(N)=O)c1C	NadD block 33.0 | NadD conf inactive
CC1CCc2c(sc(NC(=O)CSc3ncn[nH]3)c2C#N)C1 (stereo not given)	none
c1ccc(CNc2nc(-c3ccccc3)nc3ccccc23)cc1	none
O=C1O[C@H](CO)[C@@H](O)[C@H](O)[C@H]1O	none (no result: NR2E3 ag-2, GalR3 antag)
Cc1ccc(-c2cc(-c3ccc(C)o3)nc(N)c2C#N)cc1	NadD block 58 | NadD conf 62
O=S(=O)(c1ccc(Cl)cc1)N1CCN(c2nc(-c3cccs3)nc3ccccc23)CC1	NadD block 29.5 (no result: NR2E3 ag-2) | NadD conf inactive
CCCC(=O)Nc1nc2ccc(OC)cc2s1	none
O=C(N/N=C/c1ccccc1Cl)c1nc2ccc([N+](=O)[O-])cc2c(=O)[nH]1	NadD block 36 | NadD conf inactive
Cc1ccc(-c2cc(-c3ccco3)c3c(N)c(C(=O)NN)oc3n2)cc1	NadD block 27.8 | NadD conf inactive
COc1ccc(OC)c(-n2c(O)cnc2Nc2nc(C)cc(C)n2)c1	none
NNC(=O)c1oc2nc(-c3cccs3)cc(-c3ccco3)c2c1N	NadD block 35.7 | NadD conf inactive
CC(=O)c1ccc(NC2OC(CO)C(O)C(O)C2O)cc1 (stereo not given)	none
Nc1[nH]c(C(=O)c2ccccc2)c(-c2ccc([N+](=O)[O-])cc2)c1C(=O)NCCc1c[nH]c2ccccc12	NadD block 43 (no result: NR2E3 ag-2) | NadD conf inactive
Cc1noc(/C=C/c2ccco2)c1S(=O)(=O)N1CCC(C(=O)N2c3ccccc3CC2C)CC1 (stereo not given)	NadD block 39 | NadD conf inactive
COc1ccc(NC(=O)CSCC(=O)Nc2ccc(S(=O)(=O)N3CCCCC3)cc2)cc1	none
COc1cc(C#Cc2c(-c3cncn3C)n(C)c3ccc(-c4ccc5cc[nH]c5c4)cc23)cc(OC)c1	NadD block 39 (no result: NR2E3 ag-2) | NadD conf inactive
Cc1ccc(Cc2c(-c3ccco3)nc3ccc(Br)cn23)cc1	NadD block 29.7 (no result: NR2E3 ag-2) | NadD conf inactive
O=C(Nc1nnc(-c2ccc3c(c2)OCCO3)o1)c1ccc(Cc2ccccc2)cc1	NadD block 48.3 | NadD conf inactive
Brc1ccc(-c2csc(Nc3nc(-c4ccc(Br)cc4)cs3)n2)cc1	NadD block 30.0 | NadD conf inactive
O=C1OCCN1C(=O)[C@H]1[C@H](c2ccc([N+](=O)[O-])cc2)C(c2cccc(Cl)c2)=NN1c1ccc(Br)cc1	none (no result: NR2E3 ag-2)
Cc1ccc2nc(-c3ccc(NC(=O)c4ccco4)cc3)[nH]c2c1	none (no result: GalR3 antag, MsrA inhibitor)
CN(CC(=O)Nc1ccc(F)cc1)C(=O)c1cc(-c2ccco2)nc2ccccc12	NadD block 41 | NadD conf inactive
Cc1cc(C)c(C(=O)/C=C/C=C/c2ccccc2)c(=O)[nH]1	none
COC(=O)c1ccc(C2C(C(=O)c3cc4ccccc4o3)=C(O)C(=O)N2CCN2CCOCC2)cc1 (stereo not given)	none
Cc1c(C(=O)NCCc2ccc3c(c2)OCCO3)oc2ccccc12	none
CCCCn1c(N)c(N(CC(C)C)C(=O)CSC(C)C(=O)Nc2cc(C)on2)c(=O)[nH]c1=O (stereo not given)	none

Screens from PubChem BioAssay.
